Experiment [1] concerns the target Sodium/hydrogen exchanger 1 (Homo sapiens, UniProt P19634). Description: Inhibition of human NHE1 expressed in PS120 cells. The experiment is classed as cell-based. The method in brief:
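PS120 variant cells selectively expressing human NHE-1. Inhibition measured as the effect on sodium-dependent pH recovery after imposed intracellular acidosis. IC50 values are means of three experiments.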

The test system of experiment [2] is Heart. Description: Cardioprotective effect against ischemia reperfusion injury in rat heart assessed as recovery of rate pressure product at 10 uM. The experiment is classed as functional. In outline: (§1)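 Isolated rat heart ischemia/reperfusion model. Hearts exposed to 10 µM compound for 10 min before ischemia. Read-outs are recovery of contractile function as rate-pressure product (% RPP) and left ventricular end-diastolic pressure (mmHg), each compared with a vehicle group. Values are means, n = 3 or higher.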

The subject of experiment [3] is Heart. Description: Cardioprotective effect against ischemia reperfusion injury in rat heart assessed as left ventricular end diastolic pressure at 10 uM. The experiment is classed as functional. The method in brief: as §1
Experiment [4] relates to Rattus norvegicus. Description: Cardioprotective effect against ischemia reperfusion injury in rat myocardial infarction model assessed as ratio of infarction size to area at risk at 0.1 mg/kg, iv. The experiment is classed as functional, Myocardium. In outline:
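Rat myocardial infarction model. Animals stabilized 20 min after left thoracotomy, then 45 min coronary artery occlusion and 90 min reperfusion. Compound given at 0.1 mg/kg as bolus intravenous injection 5 min before ischemia onset. Infarct size measured as a ratio to area at risk (IS/AAR, %), compared with vehicle. Means, n = 3 or higher.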

The values that follow come from ChEMBL document CHEMBL1148836, “3-Substituted-(5-arylfuran-2-ylcarbonyl)guanidines as NHE-1 inhibitors” (Bioorg Med Chem Lett, 2007).

pIC50: −log10 of the molar value.

Sodium/hydrogen exchanger 1, sequence (P19634 whole entry): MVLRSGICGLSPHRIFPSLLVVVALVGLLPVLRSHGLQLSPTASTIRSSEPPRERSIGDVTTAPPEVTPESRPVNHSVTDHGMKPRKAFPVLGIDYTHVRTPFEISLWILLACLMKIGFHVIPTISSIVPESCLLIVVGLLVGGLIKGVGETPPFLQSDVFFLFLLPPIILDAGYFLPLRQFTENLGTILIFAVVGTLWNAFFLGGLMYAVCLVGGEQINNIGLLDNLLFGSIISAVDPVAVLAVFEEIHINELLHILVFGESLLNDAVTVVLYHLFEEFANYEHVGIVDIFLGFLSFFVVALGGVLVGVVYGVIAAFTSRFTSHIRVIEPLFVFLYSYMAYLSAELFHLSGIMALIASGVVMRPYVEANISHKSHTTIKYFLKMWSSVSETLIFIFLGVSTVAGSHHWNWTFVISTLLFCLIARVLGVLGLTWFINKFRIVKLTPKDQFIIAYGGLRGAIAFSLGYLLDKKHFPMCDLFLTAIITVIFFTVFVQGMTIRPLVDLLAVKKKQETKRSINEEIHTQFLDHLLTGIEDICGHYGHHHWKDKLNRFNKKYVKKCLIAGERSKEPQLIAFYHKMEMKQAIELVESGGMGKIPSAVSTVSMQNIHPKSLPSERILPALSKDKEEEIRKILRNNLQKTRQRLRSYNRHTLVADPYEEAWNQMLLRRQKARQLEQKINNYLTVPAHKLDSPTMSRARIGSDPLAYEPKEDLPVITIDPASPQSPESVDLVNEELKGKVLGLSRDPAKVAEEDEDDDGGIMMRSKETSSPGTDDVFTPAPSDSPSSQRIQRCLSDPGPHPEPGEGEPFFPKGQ

On to `NC(N)=NC(=O)c1oc(-c2cc(Cl)ccc2Cl)cc1N1CCCC1`, for which the pIC50 in experiment [1] is 6.32.

The compound `CC(=O)N(C)c1cc(-c2cccc(Cl)c2)oc1C(=O)NC(=N)N` had a pIC50 in experiment [1] of under 4.52.

As for `Cc1ccccc1-c1cc(N)c(C(=O)N=C(N)N)o1`, the pIC50 in experiment [1] is 6.62. Besides, the Activity in experiment [2] stood at 30%; in experiment [3], 28 mmHg; in experiment [4], 47%.

With `COc1ccc(Cl)cc1-c1cc(N(C)C)c(C(=O)N=C(N)N)o1`, the pIC50 in experiment [1] was 7.92. For the same compound, the Activity was 6.4% in experiment [2] and 40 mmHg in experiment [3].

Regarding `CC(=O)N(C)c1cc(-c2ccccc2)oc1C(=O)NC(=N)N`, the pIC50 in experiment [1] was under 4.52.

In turn, `CN(C)c1cc(-c2ccccc2)oc1C(=O)N=C(N)N` gave a pIC50 in experiment [1] of 6.92.

`Cc1cccc(-c2cc(N)c(C(=O)NC(=N)N)o2)c1` had a pIC50 in experiment [1] of 6.11.

Consider `CC(=O)Nc1cc(-c2cccc(Cl)c2)oc1C(=O)NC(=N)N`, for which the negative logarithm of the IC50 (pIC50) in experiment [1] is 4.85.

As for `NC(N)=NC(=O)c1oc(-c2cc(Cl)ccc2Cl)cc1N1CCCCC1`, in experiment [1], the pIC50 is 6.32.

In the case of `CNc1cc(-c2cc(Cl)ccc2Cl)oc1C(=O)N=C(N)N`, the pIC50 in experiment [1] was 7.02.

On to `CN(C)c1cc(-c2cccc(Cl)c2)oc1C(=O)N=C(N)N`, for which the pIC50 in experiment [1] is 6.92.

Turning to `Cc1ccc(C)c(-c2cc(N)c(C(=O)NC(=N)N)o2)c1`, in experiment [1], the pIC50 is 7.14.

As to `NC(N)=NC(=O)c1oc(-c2cccc(Cl)c2)cc1N`, in experiment [1], the pIC50 is 6.82. Further, the Activity was determined as 33% in experiment [2], 27 mmHg in experiment [3] and 53% in experiment [4].

In turn, `Cc1cc(-c2cccc(Cl)c2)oc1C(=O)NC(=N)N` had a pIC50 in experiment [1] of 7.62.

On to `COc1ccc(Cl)cc1-c1cc(C)c(C(=O)N=C(N)N)o1`, for which, in experiment [1], the pIC50 is 8.00. Further, the Activity in experiment [2] is recorded as 0.3%; in experiment [3], 34 mmHg.

For `CC(=O)Nc1cc(-c2cc(Cl)ccc2Cl)oc1C(=O)N=C(N)N`, the pIC50 in experiment [1] was 5.21.

`CNc1cc(-c2ccccc2)oc1C(=O)N=C(N)N`: the negative-log IC50 (pIC50) in experiment [1] was 6.09.

As to `CC(=O)Nc1cc(-c2ccccc2)oc1C(=O)N=C(N)N`, the pIC50 in experiment [1] is 4.85.

With `N=C(N)NC(=O)c1oc(-c2cccc(Cl)c2)cc1-n1cccc1`, in experiment [1], the pIC50 is 5.52.

`N=C(N)NC(=O)c1oc(-c2cccc(Cl)c2)cc1N1CCCC1` had a pIC50 in experiment [1] of 5.29.

On to `COc1ccc(Cl)cc1-c1cc(NC(C)=O)c(C(=O)N=C(N)N)o1`, for which the pIC50 in experiment [1] is 5.35.

`COc1ccc(Cl)cc1-c1cc(N)c(C(=O)N=C(N)N)o1` had a negative logarithm of the IC50 (pIC50) in experiment [1] of 7.82. Also, the Activity in experiment [2] is 27%; in experiment [3], 29 mmHg.

In experiment [1], `N=C(N)NC(=O)c1oc(-c2cc(F)ccc2F)cc1N` had a pIC50 of 6.39.

Compound `Cc1cc(-c2cc(F)ccc2F)oc1C(=O)N=C(N)N` had a pIC50 in experiment [1] of 6.89.

The compound `NC(N)=NC(=O)c1oc(-c2ccccc2F)cc1N` showed a pIC50 in experiment [1] of 5.92. Moreover, the Activity in experiment [2] is reported as 62%; in experiment [3], 20 mmHg.

In turn, `CC(=O)N(C)c1cc(-c2cc(Cl)ccc2Cl)oc1C(=O)N=C(N)N` had a pIC50 in experiment [1] of under 4.52.

As to `CCc1cc(-c2cccc(Cl)c2)oc1C(=O)NC(=N)N`, in experiment [1], the pIC50 was 6.64.

In experiment [1], `COc1ccc(F)cc1-c1cc(N)c(C(=O)NC(=N)N)o1` gave a negative-log IC50 (pIC50) of 6.92. This pIC50 lies 0.28 log units higher than the previous one.

In turn, `CN(C)c1cc(-c2cc(Cl)ccc2Cl)oc1C(=O)NC(=N)N` gave a negative logarithm of the IC50 (pIC50) in experiment [1] of 8.05. This pIC50 lies 1.13 log units higher than the previous one.

Compound `COc1ccc(Cl)cc1-c1cc(-c2ccccc2)c(C(=O)NC(=N)N)o1` had a negative-log IC50 (pIC50) in experiment [1] of 5.25.

In the case of `CNc1cc(-c2cccc(Cl)c2)oc1C(=O)N=C(N)N`, the pIC50 in experiment [1] was 6.09.

Compound `NC(N)=NC(=O)c1oc(-c2cccc(F)c2)cc1N` gave a negative-log IC50 (pIC50) in experiment [1] of 6.17. Besides, the figures for the Activity in experiment [2] and in experiment [3] were 49% and 25 mmHg, respectively.

Regarding `N=C(N)NC(=O)c1oc(-c2cc(Cl)ccc2Cl)cc1N`, the pIC50 in experiment [1] is 8.10.

`NC(N)=NC(=O)c1oc(-c2cccc(Cl)c2)cc1N1CCCCC1`: in experiment [1], the pIC50 is 4.80. This pIC50 is 3.30 log units lower than that of the compound before.

In experiment [1], `COc1ccc(Cl)cc1-c1cc(N(C)C(C)=O)c(C(=O)NC(=N)N)o1` had a negative logarithm of the IC50 (pIC50) of 4.48. This pIC50 lies 0.32 log units lower than the previous one.

Compound `Cc1cc(-c2cc(Cl)ccc2Cl)oc1C(=O)NC(=N)N` showed a pIC50 in experiment [1] of 7.80.

`COc1ccccc1-c1cc(N)c(C(=O)N=C(N)N)o1` had a pIC50 in experiment [1] of 6.82. Further, the Activity in experiment [2] came to 30%; in experiment [3], 31 mmHg; in experiment [4], 55%.

For `CC(C)c1ccc(C(=O)N=C(N)N)cc1S(C)(=O)=O` [CARIPORIDE], the Activity in experiment [2] amounted to 48%; in experiment [3], 24 mmHg; in experiment [4] it was 41%.

For the compound `N=C(N)NC(=O)c1oc(-c2ccccc2)cc1N`, the pIC50 in experiment [1] is 5.64.
